SMILES strings stand for the structures.

Two molecules from BindingDB's records for doi:10.1016/j.bmcl.2018.04.005 (Shanghai Institute of Materia Medica, 2018) can be followed below.

For this experiment, the target named is T1, Sortase family protein (Staphylococcus aureus, UniProt Q9S446).
T1 sequence (Q9S446 whole entry): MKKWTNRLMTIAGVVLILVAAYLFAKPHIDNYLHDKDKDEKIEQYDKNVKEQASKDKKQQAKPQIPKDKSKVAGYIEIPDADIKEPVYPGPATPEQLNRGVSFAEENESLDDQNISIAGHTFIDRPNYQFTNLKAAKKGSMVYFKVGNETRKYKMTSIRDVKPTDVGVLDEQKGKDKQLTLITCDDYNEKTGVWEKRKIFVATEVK
In words: Inhibition of Staphylococcus aureus SrtA deltaN24 mutant assessed as decrease in transpeptidation of IsdA (64 to 323 residues) incubated for 1.25 hrs in presence of NH2-Gly3 nucleophile by SDS-PAGE method. The method in brief:
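Recombinant, affinity-purified IsdA64-323 (a natural SrtA substrate from S. aureus) is incubated with purified SrtAΔN24 and NH2-Gly3 nucleophile, with or without test compound. Cleavage at the sorting signal gives the transpeptidation product, which is resolved by SDS-PAGE. Inhibition is judged from partial or complete blockade of product formation. Used as a counter-screen against FRET false positives.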

As for `CC(C)=CC[C@H](O)c1cc(O)c2c(c1O)C(=O)C=CC2=O`, the IC50 was found to be 5 µM.
With `CC(C)C=CC(=O)c1cc(O)c2c(O)ccc(O)c2c1O` [5,8-Dihydroxy-2-(1-hydroxy-4-methyl-pent-3-enyl)-[1,4]naphthoquinone], the IC50 amounted to 5 µM.
